Source: PubChem
CRFBP-R2 block – antagonists of CRF-binding protein/CRF-R2 receptor complex; inhibition, % at 11.8 µM; HEK293 CRF-R2/CRF-BP, CRF-induced calcium fluorescence; 0.59% of 350,000 active;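 active = inhibition of the ligand-induced calcium signal above about 50% at the single tested concentration, limit read from the data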
IMP-1 inh-1 – blocks Pseudomonas aeruginosa IMP-1 metallo-beta-lactamase; purified IMP-1, nitrocefin hydrolysis, epi-absorbance fluorescence; inhibition, % at 5.6 µM; 0.45% of 290,000 active;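 active = inhibition above the mean plus 3 SD of all compounds in the same screening run, cut at about 4.5% in these data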;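 note: 0% = IMP-1 with DMSO and 100% = DMSO wells lacking enzyme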
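System: Purified IMP-1 | Read-out basis: Percent enzyme inhibition | Controls: IMP-1 with DMSO as 0%, enzyme-free DMSO as 100% | Replicates: One well per compound | Doses: 5.6 µM nominal single concentration | Detection: Epi-absorbance fluorescence, 480 nm excitation, 530 nm emission | Incubation: 25 °C, 15 min preincubation, 25 min reaction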
VIM-2 inh – inhibitors of Pseudomonas aeruginosa VIM-2 metallo-beta-lactamase | purified VIM-2, nitrocefin hydrolysis, epi-absorbance fluorescence | inhibition, % at 5.6 µM | 0.89% of 290,000 active | AID 1527;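 active = inhibition above the mean of all tested compounds plus 3 SD, cutoff set per screening run, cut at about 7.5% in these data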;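 note: red hydrolysis product quenches plate fluorescence so inhibitors raise well fluorescence; 0% = enzyme with DMSO and 100% = DMSO without enzyme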
TRPML3 agonist – activates the human TRPML3 channel; AID 1448; activation, % at 3 µM; 0.29% of 220,000 active; HEK293 TRPML3-YFP, Fluo-8 calcium fluorescence; 100% = the carbachol control signal;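 active = activation above its plate's cutoff, the mean activation of the plate's test wells plus 3 SD, cut at about 12% in these data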;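 note: 0% = DMSO only wells and 100% = carbachol wells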
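Test system: TRPML3-YFP stable HEK293 cells. Doses: single point at 3 µM. Incubation: dye loading 1 h 37 °C then 30 min ambient, 125 s read. Signal: Fluo-8 calcium dye fluorescence, ex 470-495, em 515-575 nm. Measure: percent activation from peak-to-basal fluorescence ratio, scaled between DMSO and carbachol.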
zfTRPN1 agonist – zebrafish TRPN1 (NompC) channel agonism; HEK293 zebrafish TRPN1-YFP, Fluo-8 calcium fluorescence; 100% = response to 87 µM carbachol; activation, % at 3 µM; 0.18% of 220,000 active; AID 1424;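 active = activation above its plate's cutoff, the mean activation of test wells on that plate plus 3 SD, cut at about 19% in these data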;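 note: 0% = DMSO alone and 100% = 87 µM carbachol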
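Control set: carbachol 87 µM as high control, DMSO as low control; system: HEK293 stable line with zebrafish TRPN1-YFP; read-out: % activation versus carbachol response; detection: intracellular calcium fluorescence with Fluo-8; doses: single test compound dose, 3 µM nominal, 0.3% DMSO; schedule: dye 1 h 37 °C plus 30 min RT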
CRFBP-R2 agonist – CRF-BP/CRF-R2 complex agonism; HEK293 CRF-R2/CRF-BP, calcium dye fluorescence (FLIPR); percent of saturating CRF peptide response; activation, % at 13.2 µM; 0.46% of 350,000 active; AID 588473;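 active = activation of at least 50%, plus an integration ratio under a set limit after plate pattern correction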;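 note: plate controls were neutral control wells without compound for no effect and CRF at EC100 for full effect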
IMP-1 inh-2 – selectivity counter-screen for VIM-2 inhibitors: IMP-1 metallo-beta-lactamase inhibitors; shares compounds with VIM-2 inh; purified IMP-1, nitrocefin hydrolysis, epi-absorbance fluorescence; inhibition, % at 5.6 µM; 1,300 tested, under 10 active; AID 1856; call rule not given here;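 note: 0% = enzyme with vehicle and 100% = vehicle without enzyme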
VIM-2 FRET inh – inhibits VIM-2 in FRET assay to exclude epi-absorbance artifacts; purified VIM-2, CCF2 FRET substrate hydrolysis; 23% of 1,300 active; shares compounds with VIM-2 inh; inhibition, % at 5.6 µM;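 active = inhibition above the mean of all tested compounds plus 3 SD, cut at about 19% in these data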;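 note: 0% = VIM-2 plus DMSO and 100% = no enzyme wells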
TEM-1 counter – selectivity counter-screen for VIM-2 inhibitors: E. coli TEM-1 inhibitors; shares compounds with VIM-2 inh; Purified TEM-1, nitrocefin hydrolysis, epi-absorbance fluorescence; inhibition, % at 5.6 µM; 3% of 1,300 active;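 active = inhibition above that campaign's mean inhibition plus 3 SD, cut at about 0.46% in these data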;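 note: 0% = TEM-1 with DMSO and 100% = TEM-1 with 100 µM potassium clavulanate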
Target sequence (P62593 whole entry, looked up): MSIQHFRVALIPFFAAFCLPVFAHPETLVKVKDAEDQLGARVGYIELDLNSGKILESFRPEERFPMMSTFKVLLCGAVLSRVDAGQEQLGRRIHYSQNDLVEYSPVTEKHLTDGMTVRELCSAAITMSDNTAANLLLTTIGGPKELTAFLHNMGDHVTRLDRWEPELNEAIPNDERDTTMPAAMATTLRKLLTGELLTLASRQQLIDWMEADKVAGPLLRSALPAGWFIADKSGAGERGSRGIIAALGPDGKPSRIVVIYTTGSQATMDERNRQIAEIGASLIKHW
VIM-2 inh conf – confirmation of P. aeruginosa VIM-2 metallo-beta-lactamase inhibitors; shares compounds with VIM-2 inh; purified VIM-2, nitrocefin hydrolysis, epi-absorbance; inhibition, % at 5.6 µM; 96% of 1,300 active; AID 2187;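 active = inhibition of the VIM-2 beta-lactamase enzyme above about 11% from the earlier first-round screen, limit read from the data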;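 note: 0% = VIM-2 with DMSO and 100% = buffer wells without enzyme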
Active calls of the source: *; x = no result given. An excerpt weighted towards active compounds, which were near 2.1% of everything screened.

SMILES	CRFBP-R2 block	IMP-1 inh-1	VIM-2 inh	TRPML3 agonist	zfTRPN1 agonist	CRFBP-R2 agonist	IMP-1 inh-2	VIM-2 FRET inh	TEM-1 counter	VIM-2 inh conf
CC(=O)Nc1ccc2c(CSc3nnc(N)s3)cc(=O)oc2c1	3	2	21*	1	-1	0	-4	10	-7	5
COc1ccc(-c2ccc(SCC(=O)N3CCOCC3)nn2)cc1	0	-1	-2	0	1	0	x	x	x	x
Cc1ccc2cccc(NC3OC(=O)c4ccccc43)c2n1 (stereo not drawn)	1	-1	14*	0	0	2	-3	-3	-7	5
COc1cccc(CN2CCN(S(=O)(=O)c3ccc(NC(C)=O)cc3)CC2)c1OC	6	-5	-3	1	6	1	x	x	x	x
COc1ccccc1N1CC(O)=C(c2nc3ccccc3c(=O)[nH]2)C1=N	-8	-3	15*	1	0	-1	-4	-6	-9	23*
COC(=O)c1c(NC(=O)C(=O)NCCCN2CCOCC2)sc2c1CC(C)(C)OC2	1	-9	13*	x	x	-2	-3	2	-4	20*
CCOC(=O)c1sc(NC(=O)c2cc(-c3ccc(C)cc3)nc3ccccc23)c(C#N)c1C	17	-3	-4	0	0	47	x	x	x	x
C=C(C)n1c(=O)n(Cc2ccccc2C)c2ccccc21	9	-3	1	x	x	-10	x	x	x	x
CCN(CC(=O)Nc1c(F)cccc1F)C(=O)c1ccc(S(=O)(=O)N2CCCCCC2)cc1	-3	x	x	x	x	0	x	x	x	x
Cc1nc2scc(C)n2c(=O)c1S(=O)(=O)NCc1ccccc1	-2	-1	1	x	x	1	x	x	x	x
COCc1c(Br)c(C)nc2sc3c(=O)[nH]nnc3c12	12	0	5	x	x	3	x	x	x	x
COc1c(C)cc(C(=O)C2CCCN(S(=O)(=O)N(C)C)C2)cc1C (stereo not drawn)	-6	-2	0	x	x	-2	x	x	x	x
COc1ccc(/C=C2/SC(=S)N(Cc3ccccc3)C2=O)cc1O	-6	0	1	x	x	-1	x	x	x	x
Cc1cc(C)n2c(Br)c(CSc3nc4ccccc4s3)nc2n1	18	-2	23*	0	-1	-3	-3	69*	-6	47*
CCN1CCN(CCCNC(=O)c2cc3c(=O)oc4ccc(C)cc4c3s2)CC1	-7	0	13*	x	x	8	-4	0	-11	19*
Cc1c(OC(C)C(=O)NCc2ccccn2)ccc2c3c(c(=O)oc12)CCCC3 (stereo not drawn)	-21	-4	16*	x	x	-4	-3	0	-11	23*
O=C(O)C1CCN(c2nc(-c3ccccc3)c3cc(Br)ccc3n2)CC1	-6	4	-1	x	x	3	x	x	x	x
CC(=O)Nc1cccc(-c2nnc(SCC(=O)n3c4c(c5ccccc53)CCCC4)n2C)c1	3	-2	15*	0	0	-2	-4	9	-9	5
COc1ccccc1C(=O)Nc1nnc(SCC(=O)NC2CCCC2)s1	-14	-4	12*	x	x	0	-3	31*	-6	24*
COc1ccc(C(C(=O)NC2CCCC2)N(CCCO)C(=O)c2snc(C(N)=O)c2N)cc1 (stereo not drawn)	8	-1	-2	x	x	2	x	x	x	x
Cc1ccc(-c2nn(C)c(=O)c3ccccc23)cc1S(=O)(=O)NCCN1CCOCC1	23	-8	14*	1	1	-2	-3	-1	-5	28*
Cc1c(OC(C)C(=O)NCC(O)c2ccccc2)ccc2c3c(c(=O)oc12)CCC3 (stereo not drawn)	-13	0	19*	x	x	0	-3	-1	-8	24*
CCOC(=O)c1cnc(-n2nc(C)cc2C)nc1Nc1ccc(N(C)C)cc1	-9	-4	26*	-1	-1	0	-5	-35	-5	75*
O=C(NCc1ccc(F)c(F)c1)C1CCC(=O)N(CC2CCCCC2)C1 (stereo not drawn)	-12	-3	-1	x	x	-1	x	x	x	x
O=C(O)C(O)Cc1c[nH]c2ccccc12 (stereo not drawn)	-7	-4	-2	0	1	0	x	x	x	x
SMILES	CRFBP-R2 block	IMP-1 inh-1	VIM-2 inh	TRPML3 agonist	zfTRPN1 agonist	CRFBP-R2 agonist	IMP-1 inh-2	VIM-2 FRET inh	TEM-1 counter	VIM-2 inh conf
O=C(Nc1ccc(C(=O)N2CCCC2)cc1)C1CCCCC1	-2	x	x	x	x	4	x	x	x	x
Cc1ccc(SCC(=O)O/N=C(\N)c2cccc([N+](=O)[O-])c2)cc1	-12	-1	2	0	0	2	x	x	x	x
O=C(O)CCN1C(=O)C2CCCCC2C1=O (stereo not drawn)	6	-3	-3	1	0	-1	x	x	x	x
CCOc1ccc(CNC(=O)C2Cc3cc(S(=O)(=O)N4CCCC4)ccc3N2C(C)=O)cc1 (stereo not drawn)	-9	0	25*	x	x	4	-4	-3	-4	1
O=C(COC(=O)C12CC3CC(CC(Br)(C3)C1)C2)Nc1cccnc1Cl	7	-2	-3	1	0	-1	x	x	x	x
CC(C)(C)c1ccc(COc2ccsc2C(=O)O)cc1	15	-4	20*	0	1	-1	-3	48*	-4	29*
NC(=O)N=Nc1c2[nH]c3ccccc3nc-2c2ccccc12	9	-3	21*	0	0	0	0	-3	-3	38*
CCOc1ccc(NS(=O)(=O)c2ccc(C(=O)NCC(c3ccc(OC)cc3)N3CCCC3)cc2)cc1 (stereo not drawn)	-27	x	x	x	x	7	x	x	x	x
CC(C)CCN1C(=O)c2ccc(C(=O)Nc3ccc(O)cc3C(=O)O)cc2C1=O	10	-2	-1	x	x	-1	x	x	x	x
Clc1cccc(-c2ccc(/C=N/n3cnnc3)o2)c1Cl	-7	-3	29*	1	-1	0	-3	-8	-5	64*
COc1cc(C(=O)N/N=C/c2coc3ccccc3c2=O)cc(OC)c1OC	-7	4	18*	x	x	0	2	31*	-5	19*
CCC1CCCCN1CCCNC(=O)c1cn(C)c2ccc(S(=O)(=O)N3CCOCC3)cc2c1=O (stereo not drawn)	10	-5	-2	x	x	0	x	x	x	x
CC1=CCC(C(=O)O)(C(=O)N/N=C/c2cccs2)C(c2ccc(Cl)cc2)C1 (stereo not drawn)	1	-1	15*	1	-2	0	-4	0	-5	4
CC(C)N(C(=O)COC(=O)c1ccc([N+](=O)[O-])cc1)c1ccccc1	-3	-2	1	1	1	-2	x	x	x	x
C[C@H](CO)N1C[C@H](C)[C@@H](CN(C)Cc2ccc(C(=O)O)cc2)Oc2c(cccc2N(C)C)C1=O	0	x	x	x	x	1	x	x	x	x
